SMILES strings stand for the structures.

For orientation: inhibition means the drop in the measured response relative to a control, in per cent.

Hypoxia-inducible factor 1-alpha (Homo sapiens), sequence (Q16665 whole entry, looked up): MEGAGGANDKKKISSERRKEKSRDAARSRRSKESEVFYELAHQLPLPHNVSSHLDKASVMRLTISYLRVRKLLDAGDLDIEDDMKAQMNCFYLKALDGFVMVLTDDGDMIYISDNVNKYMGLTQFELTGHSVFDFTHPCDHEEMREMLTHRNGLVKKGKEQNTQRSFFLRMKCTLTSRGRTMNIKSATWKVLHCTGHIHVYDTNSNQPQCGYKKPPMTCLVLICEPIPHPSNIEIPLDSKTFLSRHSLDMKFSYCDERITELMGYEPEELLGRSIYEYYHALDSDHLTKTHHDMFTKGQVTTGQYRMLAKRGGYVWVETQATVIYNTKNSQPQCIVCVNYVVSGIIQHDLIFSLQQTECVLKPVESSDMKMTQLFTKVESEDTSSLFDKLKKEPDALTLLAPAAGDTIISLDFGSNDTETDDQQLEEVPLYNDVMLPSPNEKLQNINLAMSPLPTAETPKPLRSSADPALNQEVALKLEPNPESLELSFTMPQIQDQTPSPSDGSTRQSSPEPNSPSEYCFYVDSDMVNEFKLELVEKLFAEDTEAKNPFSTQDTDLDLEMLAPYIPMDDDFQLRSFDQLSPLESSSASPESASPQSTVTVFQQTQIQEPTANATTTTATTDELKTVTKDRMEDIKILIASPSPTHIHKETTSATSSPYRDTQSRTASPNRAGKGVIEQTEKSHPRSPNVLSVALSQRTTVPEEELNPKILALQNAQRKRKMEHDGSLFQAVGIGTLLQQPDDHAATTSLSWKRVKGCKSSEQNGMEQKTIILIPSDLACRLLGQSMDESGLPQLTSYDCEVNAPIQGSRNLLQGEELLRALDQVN

The target in this assay is Hypoxia-inducible factor 1-alpha (Homo sapiens) (UniProt Q16665). The experiment in a line: Inhibition of HIF1alpha transcriptional activity in hypoxia-induced human HCCLM3 cells co-transfected with luciferase reporter plasmid containing five copies of HREs and pRL-SV40 plasmid encoding Renilla luciferase at 10 uM incubated with compound under normoxia for 1 hr followed by hypoxia induction and measured after 24 hrs by HRE-dependent dual luciferase reporter gene assay relative to control. The essentials:
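LM3 cells co-transfected with firefly luciferase reporter carrying five HRE copies plus pRL-SV40 Renilla plasmid; after transfection treated and kept under hypoxia; firefly luminescence normalized to Renilla. Single-point inhibition rate at 10 μM; IC50 for selected compounds.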
For orientation: A reporter such as luciferase makes a cellular process visible.
For the molecule `O=C(NCCc1ccccc1F)c1ccc(-c2cccc(F)c2)cn1`, the inhibition is 55.3%. In the case of `O=C(NCCc1cccc(F)c1)c1ccc(-c2ccccc2)cn1`, the inhibition stood at 58.7%. The same measure for `O=C(NCCc1ccncc1)c1csc(-c2cccnc2)n1`: 33.9%; for `O=C(NCCc1ccc(O)cc1)c1ccc(-c2ccccc2)cn1`: 36.9%; for `O=C(NCCc1ccccc1Cl)c1csc(-c2ccccc2)n1`: 54.1%.

For `O=C(NCCc1ccccc1Cl)c1cc(-c2ccccc2)ncn1`, the inhibition was 56.7%.

Take `O=C(NCCc1ccccc1Cl)c1coc(-c2ccccc2)n1`: the inhibition came to 51.4%.

On to `O=C(NCCc1ccccc1Cl)c1ccc(-c2ccccc2)nc1`, for which the inhibition was found to be 45.1%. The same measure for `O=C(NCCc1ccccc1F)c1ccc(-c2ccco2)cn1`: 57.2%; for `O=C(NCCc1ccccc1F)c1ccc(-c2ccc(F)cc2)cn1`: 41.2%. For `Cc1ccc(C(=O)NCCc2ccccc2Cl)cc1` the value was 45.3%; for `Cc1cccc(C(=O)NCCc2ccncc2)n1`, 36.4%. `O=C(NCCc1ccc([N+](=O)[O-])cc1)c1ccc(-c2ccccc2)cn1`: the inhibition worked out at 40.2%. For `O=C(NCCc1ccncc1)c1nc(-c2ccccc2)no1` the value was 36.9%; for `Cc1nc(C(=O)NCCc2cccc(Cl)c2)cs1`, 1.2%. For `N#Cc1ccc(-c2ccc(C(=O)NCCc3ccccc3F)nc2)cc1` the value was 13.1%. The same measure for `O=C(NCCc1ccccc1Cl)c1nc(-c2ccccc2)no1`: 44.1%; for `O=C(NCCc1ccncc1)c1noc(-c2ccccc2)n1`: 49.7%; for `O=C(NCCc1ccncc1)c1csc(-c2ccccc2)n1`: 48.7%.

Take `O=C(NCCc1ccc(F)cc1)c1ccc(-c2ccccc2)cn1`: the inhibition is 46.1%. For `O=C(NCCc1ccccc1Cl)c1csc(-c2cccnc2)n1`, the inhibition came out at 21.6%. On to `O=C(NCCc1ccncc1)c1ccc(-c2ccccc2)cc1`, for which the inhibition came to 42%.

On to `Cc1ccc(CCNC(=O)c2ccc(-c3ccccc3)cn2)cc1`, for which the inhibition was determined as 31.8%. The same measure for `Cc1nc(C(=O)NCCc2cccnc2)cs1`: 2.4%. Consider `Cc1nc(C(=O)NCCc2ccncc2)cs1`, for which the inhibition came out at 31.3%. The same measure for `O=C(NCCc1ccncc1)c1ncc(-c2ccccc2)o1`: 53.5%. The same measure for `O=C(NCCc1cccnc1)c1ccc(-c2ccccc2)cn1`: 44.5%; for `O=C(NCCc1ccccc1Cl)c1csc(-c2ccncc2)n1`: 18.4%; for `O=C(NCCc1ccncc1)c1coc(-c2ccccc2)n1`: 38.7%. For `Cc1nc(C(=O)NCc2ccccc2)cs1` the value was 3.1%; for `O=C(NCCc1ccccc1Cl)c1nnc(-c2ccccc2)o1`, 41.8%; for `Cc1cccc(C(=O)NCCc2ccccc2Cl)n1`, 37.3%. Take `O=C(NCCc1ccccc1F)c1ccc(-c2ccncc2)cn1`: the inhibition is 57.5%.

Take `Cc1nc(C(=O)NCCCc2ccccc2)cs1`: the inhibition is 6.5%. For `O=C(NCCc1ccccc1Cl)c1ncc(-c2ccccc2)o1` the value was 52.3%. Consider `Cc1ccc(C(=O)NCCc2ccncc2)o1`, for which the inhibition was 12.8%. For `O=C(NCCc1ccccc1F)c1ccc(-c2ccc(O)cc2)cn1` the value was 33.2%; for `Cc1ccc(C(=O)NCCc2ccccc2Cl)o1`, 17.4%.

Regarding `O=C(NCCc1ccc(Cl)cc1)c1ccc(-c2ccccc2)cn1`, the inhibition stood at 58.2%. As to `O=C(NCCc1ccccc1F)c1ccc(-c2ccccc2O)cn1`, the inhibition was 43.6%. For `O=C(NCCc1ccncc1)c1csc(-c2ccncc2)n1` the value was 19.9%.

Take `Cc1nc(C(=O)NCCc2ccc(Cl)cc2)cs1`: the inhibition was 0.6%.

In the case of `O=C(NCCc1ccccc1Cl)c1noc(-c2ccccc2)n1`, the inhibition was 40.5%.

For `Cc1nc(C(=O)NCCc2ccccc2Cl)cs1`, the inhibition came to 42.7%.

The values are drawn from ChEMBL document CHEMBL4354811, “Discovery of Novel Aryl Carboxamide Derivatives as Hypoxia-Inducible Factor 1α Signaling Inhibitors with Potent Activities of Anticancer Metastasis” (J Med Chem, 2019).
